Measured values from ChEMBL document CHEMBL2434944, “Novel acetamidothiazole derivatives: synthesis and in vitro anticancer evaluation” (Eur J Med Chem, 2013).

Experiments:
SW-620 = assay: Growth inhibition of human SW620 cells assessed as cell growth at 10^-5 M after 48 hrs by sulforhodamine B assay relative to control; format: functional; settings: SW-620, 48 h, read-out: Activity
Procedure, shortened: (§1)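 NCI-60 single-dose screen, 10^-5 M final. Cells grown in RPMI 1640 with 5% FBS and 2 mM L-glutamine, seeded at 5,000–40,000 cells/well by doubling time. Preincubated 24 h at 37°C, 5% CO2. Compound in DMSO, diluted in medium with gentamicin, then 48 h exposure. Fixed with cold TCA, SRB stained, A515 read. Percent growth vs untreated control, time-zero plate corrected.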

NCI-H522 = assay: Growth inhibition of human NCI-H522 cells assessed as cell growth at 10^-5 M after 48 hrs by sulforhodamine B assay relative to control; format: functional; settings: NCI-H522, 48 h, read-out: Activity
Procedure, shortened: (§2)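 NCI-60 single-dose screen at 10^-5 M. Cells grown in RPMI 1640 with 5% FBS and 2 mM L-glutamine, plated at 5,000–40,000 cells/well according to doubling time, and preincubated 24 h at 37°C, 5% CO2. Compound dissolved in DMSO and added. Exposure 48 h. Adherent cells fixed with cold TCA (10% final), suspension cells with 16% final TCA. Read-out is 0.4% SRB staining, dye solubilised in 10 mM Tris, absorbance at 515 nm. Percent growth is calculated against the time-zero plate and untreated control.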

MDA-MB-468 = assay: Growth inhibition of human MDA-MB-468 cells assessed as cell growth at 10^-5 M after 48 hrs by sulforhodamine B assay relative to control; format: functional; settings: MDA-MB-468, 48 h, read-out: Activity; procedure, shortened: as §2
[1] = target: Mitogen-activated protein kinase 1 (Homo sapiens, UniProt P28482); assay: Inhibition of human MAPK1
NCI-H226 = assay: Growth inhibition of human NCI-H226 cells assessed as cell growth at 10^-5 M after 48 hrs by sulforhodamine B assay relative to control; format: functional; settings: NCI-H226, 48 h, read-out: Activity; procedure, shortened: as §2
OVCAR-5 = assay: Growth inhibition of human OVCAR5 cells assessed as cell growth at 10^-5 M after 48 hrs by sulforhodamine B assay relative to control; format: functional; settings: OVCAR-5, 48 h, read-out: Activity; procedure, shortened: as §2
HCT-116 = assay: Growth inhibition of human HCT116 cells assessed as cell growth at 10^-5 M after 48 hrs by sulforhodamine B assay relative to control; format: functional; settings: HCT-116, 48 h, read-out: Activity; procedure, shortened: as §2
M14 = assay: Growth inhibition of human M14 cells assessed as cell growth at 10^-5 M after 48 hrs by sulforhodamine B assay relative to control; format: functional; settings: M14, 48 h, read-out: Activity; procedure, shortened: as §2
MOLT-4 = assay: Growth inhibition of human MOLT4 cells assessed as cell growth at 10^-5 M after 48 hrs by sulforhodamine B assay relative to control; format: functional; settings: MOLT-4, 48 h, read-out: Activity; procedure, shortened: as §2
LOX IMVI = assay: Growth inhibition of human LOXIMVI cells assessed as cell growth at 10^-5 M after 48 hrs by sulforhodamine B assay relative to control; format: functional; settings: read-out: Activity; procedure, shortened: as §2
HL-60(TB) = assay: Growth inhibition of human HL-60(TB) cells assessed as cell growth at 10^-5 M after 48 hrs by sulforhodamine B assay relative to control; format: functional; settings: HL-60, 48 h, read-out: Activity
Procedure, shortened: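 NCI-60 one-dose screen at 10^-5 M. Cells were grown in RPMI 1640 with 5% FBS and 2 mM L-glutamine and plated at 5,000–40,000 cells/well. They were preincubated 24 h at 37°C under 5% CO2, then exposed for 48 h. Suspension cells were fixed with 80% TCA (16% final) and stained with 0.4% SRB, read at 515 nm. Percent growth is versus untreated control, corrected for time-zero.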

MDA-MB-435 = assay: Growth inhibition of human MDA-MB-435 cells assessed as cell growth at 10^-5 M after 48 hrs by sulforhodamine B assay relative to control; format: functional; settings: MDA-MB-435, 48 h, read-out: Activity; procedure, shortened: as §2
786-0 = assay: Growth inhibition of human 786-0 cells assessed as cell growth at 10^-5 M after 48 hrs by sulforhodamine B assay relative to control; format: functional; settings: 786-0, 48 h, read-out: Activity; procedure, shortened: as §2
OVCAR-8 = assay: Growth inhibition of human OVCAR8 cells assessed as cell growth at 10^-5 M after 48 hrs by sulforhodamine B assay relative to control; format: functional; settings: OVCAR-8, 48 h, read-out: Activity; procedure, shortened: as §2
MDA-MB-231 = assay: Growth inhibition of human MDA-MB-231 cells assessed as cell growth at 10^-5 M after 48 hrs by sulforhodamine B assay relative to control; format: functional; settings: MDA-MB-231, 48 h, read-out: Activity; procedure, shortened: as §2
SK-OV-3 = assay: Growth inhibition of human SKOV3 cells assessed as cell growth at 10^-5 M after 48 hrs by sulforhodamine B assay relative to control; format: functional; settings: SK-OV-3, 48 h, read-out: Activity; procedure, shortened: as §2
U-251 = assay: Growth inhibition of human U251 cells assessed as cell growth at 10^-5 M after 48 hrs by sulforhodamine B assay relative to control; format: functional; settings: U-251, 48 h, read-out: Activity; procedure, shortened: as §1
IGROV-1 = assay: Growth inhibition of human IGROV1 cells assessed as cell growth at 10^-5 M after 48 hrs by sulforhodamine B assay relative to control; format: functional; settings: IGROV-1, 48 h, read-out: Activity; procedure, shortened: as §2
MCF7 = assay: Growth inhibition of human MCF7 cells assessed as cell growth at 10^-5 M after 48 hrs by sulforhodamine B assay relative to control; format: functional; settings: MCF7, 48 h, read-out: Activity; procedure, shortened: as §2
CAKI-1 = assay: Growth inhibition of human CAKI-1 cells assessed as cell growth at 10^-5 M after 48 hrs by sulforhodamine B assay relative to control; format: functional; settings: CAKI-1, 48 h, read-out: Activity; procedure, shortened: as §2
DU-145 = assay: Growth inhibition of human DU145 cells assessed as cell growth at 10^-5 M after 48 hrs by sulforhodamine B assay relative to control; format: functional; settings: DU-145, 48 h, read-out: Activity; procedure, shortened: as §2
COLO 205 = assay: Growth inhibition of human COLO205 cells assessed as cell growth at 10^-5 M after 48 hrs by sulforhodamine B assay relative to control; format: functional; settings: COLO 205, 48 h, read-out: Activity; procedure, shortened: as §2
SR = assay: Growth inhibition of human SR cells assessed as cell growth at 10^-5 M after 48 hrs by sulforhodamine B assay relative to control; format: functional; settings: read-out: Activity; procedure, shortened: as §1
[2] = target: Proto-oncogene tyrosine-protein kinase Src (Homo sapiens, UniProt P12931); assay: Inhibition of human SRC
Sequence of Proto-oncogene tyrosine-protein kinase Src (P12931 2-536 limits assumed): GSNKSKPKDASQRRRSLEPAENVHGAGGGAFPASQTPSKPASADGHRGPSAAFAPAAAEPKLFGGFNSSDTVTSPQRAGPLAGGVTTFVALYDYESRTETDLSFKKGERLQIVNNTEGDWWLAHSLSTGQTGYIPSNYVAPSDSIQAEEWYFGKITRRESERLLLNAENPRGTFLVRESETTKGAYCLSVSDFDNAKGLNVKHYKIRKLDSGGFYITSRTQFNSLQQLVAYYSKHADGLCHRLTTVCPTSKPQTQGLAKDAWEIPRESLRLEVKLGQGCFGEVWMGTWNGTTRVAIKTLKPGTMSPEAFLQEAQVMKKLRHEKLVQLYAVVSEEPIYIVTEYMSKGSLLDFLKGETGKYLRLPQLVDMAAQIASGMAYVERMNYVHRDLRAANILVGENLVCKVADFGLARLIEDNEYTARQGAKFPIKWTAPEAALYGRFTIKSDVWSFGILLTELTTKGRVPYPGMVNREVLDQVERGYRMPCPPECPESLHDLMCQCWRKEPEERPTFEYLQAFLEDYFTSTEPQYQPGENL

Sequence of Mitogen-activated protein kinase 1 (P28482 whole entry): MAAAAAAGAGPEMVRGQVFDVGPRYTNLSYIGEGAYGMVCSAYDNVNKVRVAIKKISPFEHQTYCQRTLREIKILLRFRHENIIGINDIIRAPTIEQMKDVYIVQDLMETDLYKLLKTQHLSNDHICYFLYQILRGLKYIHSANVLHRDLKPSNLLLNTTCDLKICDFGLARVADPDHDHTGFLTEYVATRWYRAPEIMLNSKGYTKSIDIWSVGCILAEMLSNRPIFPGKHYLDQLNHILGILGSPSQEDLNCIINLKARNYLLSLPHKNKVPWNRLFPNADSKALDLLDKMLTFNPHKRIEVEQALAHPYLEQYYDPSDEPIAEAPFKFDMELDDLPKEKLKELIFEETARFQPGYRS

Cc1ccc(-c2csc(=N)n2CC(=O)N2CCOCC2)cc1
growth at 10 µM (SW-620): 114%
growth at 10 µM (NCI-H522): 93%
growth at 10 µM (MDA-MB-468): 106%
Ki [1]: 9.78 µM
growth at 10 µM (NCI-H226): 94.3%
growth at 10 µM (OVCAR-5): 102%
growth at 10 µM (HCT-116): 101%
growth at 10 µM (M14): 110%
growth at 10 µM (MOLT-4): 99.7%
growth at 10 µM (LOX IMVI): 92.8%
growth at 10 µM (HL-60(TB)): 93.2%
growth at 10 µM (MDA-MB-435): 87.2%
growth at 10 µM (786-0): 97.9%
growth at 10 µM (OVCAR-8): 108%
growth at 10 µM (MDA-MB-231): 98.4%
growth at 10 µM (SK-OV-3): 114%
growth at 10 µM (U-251): 91.8%
growth at 10 µM (IGROV-1): 112%
growth at 10 µM (MCF7): 97.8%
growth at 10 µM (CAKI-1): 89.2%
growth at 10 µM (DU-145): 108%
growth at 10 µM (COLO 205): 113%
growth at 10 µM (SR): 96.2%
Ki [2]: 13.3 µM

CN1CCN(C(=O)Cn2c(-c3ccccc3)csc2=N)CC1
growth at 10 µM (SW-620): 96.1%
growth at 10 µM (NCI-H522): 82.3%
growth at 10 µM (MDA-MB-468): 97.6%
Ki [1]: 4.89 µM
growth at 10 µM (NCI-H226): 85.2%
growth at 10 µM (OVCAR-5): 110%
growth at 10 µM (HCT-116): 91.6%
growth at 10 µM (M14): 94.2%
growth at 10 µM (MOLT-4): 95.2%
growth at 10 µM (LOX IMVI): 87.3%
growth at 10 µM (HL-60(TB)): 100%
growth at 10 µM (MDA-MB-435): 104%
growth at 10 µM (786-0): 101%
growth at 10 µM (OVCAR-8): 92.9%
growth at 10 µM (MDA-MB-231): 78.8%
growth at 10 µM (SK-OV-3): 89.2%
growth at 10 µM (U-251): 88.2%
growth at 10 µM (IGROV-1): 93.2%
growth at 10 µM (MCF7): 81.4%
growth at 10 µM (CAKI-1): 70.4%
growth at 10 µM (DU-145): 104%
growth at 10 µM (COLO 205): 103%
growth at 10 µM (SR): 74.1%
Ki [2]: 7.91 µM

N=c1scc(-c2ccccc2)n1CC(=O)N1CCOCC1
growth at 10 µM (SW-620): 98%
growth at 10 µM (NCI-H522): 94.2%
growth at 10 µM (MDA-MB-468): 98.4%
Ki [1]: 13.8 µM
growth at 10 µM (NCI-H226): 86.7%
growth at 10 µM (OVCAR-5): 96.3%
growth at 10 µM (HCT-116): 98.6%
growth at 10 µM (M14): 100%
growth at 10 µM (MOLT-4): 95.2%
growth at 10 µM (LOX IMVI): 92%
growth at 10 µM (HL-60(TB)): 118%
growth at 10 µM (MDA-MB-435): 101%
growth at 10 µM (786-0): 102%
growth at 10 µM (OVCAR-8): 94.8%
growth at 10 µM (MDA-MB-231): 95.1%
growth at 10 µM (SK-OV-3): 92.3%
growth at 10 µM (U-251): 95.1%
growth at 10 µM (IGROV-1): 86.7%
growth at 10 µM (MCF7): 89.5%
growth at 10 µM (CAKI-1): 76.2%
growth at 10 µM (DU-145): 107%
growth at 10 µM (COLO 205): 107%
growth at 10 µM (SR): 86.7%
Ki [2]: 20.2 µM

N=c1scc(-c2ccc(Cl)cc2)n1CC(=O)N1CCOCC1
growth at 10 µM (SW-620): 103%
growth at 10 µM (NCI-H522): 79.5%
growth at 10 µM (MDA-MB-468): 95.5%
Ki [1]: 9.18 µM
growth at 10 µM (NCI-H226): 94.4%
growth at 10 µM (OVCAR-5): 113%
growth at 10 µM (HCT-116): 87.4%
growth at 10 µM (M14): 92.2%
growth at 10 µM (MOLT-4): 69.2%
growth at 10 µM (LOX IMVI): 97.9%
growth at 10 µM (HL-60(TB)): 96.6%
growth at 10 µM (MDA-MB-435): 84.6%
growth at 10 µM (786-0): 95.5%
growth at 10 µM (OVCAR-8): 101%
growth at 10 µM (MDA-MB-231): 97.5%
growth at 10 µM (SK-OV-3): 90%
growth at 10 µM (U-251): 88.3%
growth at 10 µM (IGROV-1): 90.4%
growth at 10 µM (MCF7): 86.8%
growth at 10 µM (CAKI-1): 84.4%
growth at 10 µM (DU-145): 104%
growth at 10 µM (COLO 205): 101%
growth at 10 µM (SR): 72.7%
Ki [2]: 16.7 µM
